# Sampled rows, rich in hits. Any-hit rate of the full collection: about 2%.
# GPR7 antag – GPR7 receptor antagonists, primary screen, cell-based, fluorescence, single concentration. Neuropeptides B/W receptor type 1 (Homo sapiens), P48145. GPR7-expressing cells, fluorescence antagonist assay. inhibition, % at 4.4 µM. actives 1.1% (n = 290,000). AID 1861, 2009; in the data active = inhibition above about 16%, passing the limit was not always enough;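 note: cells stimulated with the agonist NPW; 0% = agonist with vehicle and 100% = vehicle without agonist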
# Target sequence (P48145 whole entry, looked up): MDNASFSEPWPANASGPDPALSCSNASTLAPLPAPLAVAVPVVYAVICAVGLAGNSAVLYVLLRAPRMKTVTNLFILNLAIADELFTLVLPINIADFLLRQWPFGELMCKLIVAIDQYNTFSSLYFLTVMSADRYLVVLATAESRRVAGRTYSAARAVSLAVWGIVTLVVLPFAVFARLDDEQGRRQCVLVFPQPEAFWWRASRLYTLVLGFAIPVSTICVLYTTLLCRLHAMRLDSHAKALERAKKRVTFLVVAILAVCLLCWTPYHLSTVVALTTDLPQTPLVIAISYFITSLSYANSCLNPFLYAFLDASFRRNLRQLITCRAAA
# ZTA DNA inh – ZTA (EBV) inhibition in EBNA-1 counter-screen. actives 0.15% (n = 320,000). P03206. inhibition, % at 11 µM. ZTA-DNA binding, fluorescence polarization; in the data active = inhibition above about 33%
# HCV NS3 hel inh – inhibitors of HCV NS3 helicase, primary screen, biochemical, Cy5 molecular beacon fluorescence | Hepatitis C virus NS3 helicase | NS3 helicase DNA unwinding | inhibition, % at 10.9 µM | actives 0.56% (n = 290,000);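 active = inhibition above the mean of all tested compounds plus 3 SD, set per campaign, cut at about 35% in these data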;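 note: 0% = DMSO wells and 100% = thioflavine S control wells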
#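 Material: hepatitis C virus NS3 helicase domain fragment enzyme; measured by: Cy5 fluorescence, 0 and 60 min reads; control set: DMSO and thioflavine S; incubation: 60 min unwinding reaction at 25 °C after ATP addition; read-out basis: % inhibition from 60/0 min fluorescence ratio, DMSO 0%, thioflavine S 100%; repeats: singlicate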
# FID counter – compounds displacing fluorescent DNA intercalator, primary screen, artefact control for HCV NS3 helicase inhibitor project, biochemical, FID fluorescence; DNA fluorescent intercalator displacement; inhibition, % at 7.9 µM; actives 0.17% (n = 290,000); AID 1845, 2009; in the data active = inhibition above about 37%;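 note: 0% = vehicle and 100% = reference compound; higher means more ethidium bromide displaced from hairpin DNA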
# EBNA-1 inh – EBNA-1 DNA-binding inhibitors, primary screen, biochemical, fluorescence polarization. inhibition, % at 14.8 µM. actives 0.34% (n = 300,000). AID 1950, 2009; in the data active = inhibition above about 28%
# GPR7 antag cf – GPR7 receptor antagonists, confirmation, cell-based, fluorescence, single concentration. GPR7-expressing cells, calcium fluorescence antagonist mode. inhibition, % at 4.4 µM. shares compounds with GPR7 antag. actives 52% (n = 2,400); in the data active = inhibition above about 24%;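 note: stimulated with the GPR7 agonist NPW; 0% = agonist plus vehicle and 100% = vehicle alone without agonist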
# MCHR1 antagonist – MCHR1 antagonists in cells, counter-screen for GPR7 antagonist project, cell-based, fluorescence, human. shares compounds with GPR7 antag. MCHR1-expressing cells, fluorescence antagonist assay. inhibition, % at 4.4 µM. actives 62% (n = 2,400). AID 2148, 2009; in the data active = inhibition above about 22%;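 note: 0% = vehicle with agonist and 100% = vehicle without agonist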
# The depositor's hits bear a star; x = no result shown.
SMILES,GPR7 antag,ZTA DNA inh,HCV NS3 hel inh,FID counter,EBNA-1 inh,GPR7 antag cf,MCHR1 antagonist
CC(C)(C)C(=O)CNS(=O)(=O)c1ccc(S(=O)(=O)NC2CC2)cc1,-7,-12,9,-7,5,x,x
COCCCNCCCOc1ccc(Cl)cc1C(C)(C)C,22*,1,-63,20,13,26*,33*
CC(C)C(c1nnnn1Cc1cccs1)N1CCN(C2CCCC2)CC1 (stereo unspecified),34*,4,-17,10,-15,17,14
O=C(NC1CCCCC1)c1ccc(S(=O)(=O)NCc2ccco2)cc1,34*,-9,12,-7,4,22,25*
COc1cccc(NC(=O)CCc2nnc3ccc(N4CCN(c5cccc(OC)c5)CC4)nn23)c1,-7,-19,6,-7,3,x,x
CC(C)N(CCCNC(=O)C1CCN(C(=O)c2cc3sccc3n2C)CC1)Cc1ccccc1,1,-14,-16,28,-27,x,x
CC(C)CCN1C(N(C)C)=NC[C@@H]1C,x,5,x,x,-2,x,x
Cc1cccc2cc(CN(Cc3ccccc3)C(=S)NCCCN(C)C)c(=O)[nH]c12,53*,-14,-22,48*,-6,48*,28*
CNCc1c(OCc2ccccc2)ccc2ccccc12,14,-14,-22,15,-3,x,x
Cc1ccc(Nc2cc(C)nn2-c2nc(C)cc(C)n2)cc1,-8,-5,5,-22,8,x,x
Cc1cc2c(cc(C(=O)N3CCC(C(=O)N4CCCC4)CC3)n2Cc2c(F)cccc2Cl)o1,27*,-9,-5,-35,-5,20,12
CCOc1ccc(S(=O)(=O)N(CC)CC(=O)NCc2ccncc2)cc1C,-16,7,5,-16,7,x,x
Cc1cccc2cc(CN(Cc3ccco3)C(=O)Nc3cccc(C#N)c3)c(Cl)nc12,27*,-1,4,-13,1,39*,61*
NC(=O)c1ccccc1NC(=O)CCn1c(=S)oc2ccccc21,-22,2,-2,-5,9,x,x
CC(C)CC1NC(=O)c2ccccc2-n2c1nc1ccc(F)cc1c2=O (stereo unspecified),x,1,x,x,x,x,x
O=C(COC(=O)C1CC2C=CC1C2)NCCc1ccccc1 (stereo unspecified),25*,-1,7,-15,3,12,1
COc1ccc(C(=O)NCCc2ccccc2)cc1[N+](=O)[O-],31*,7,13,0,-1,-6,15
CCN(CC)S(=O)(=O)c1cc(OC)c(Cl)cc1Cl,17,4,8,-16,-3,x,x
COC(=O)c1cc2ccccn2c2c(C(=O)OC)c(C(=O)OC)cc1-2,31*,8,0,9,5,-3,22*
Cc1ccc(NC(=O)CN2C(=O)NC(C)(c3ccc(Cl)cc3)C2=O)cc1 (stereo unspecified),23*,-15,-16,-18,-8,43*,29*
C#CCOCCOCCOCCNc1nc(N2CCN(C(=O)CCCCCCCCCCNC(=O)[C@H](CCCCN)n3cc(CCO)nn3)CC2)nc(N2CCN(C(=O)CCCCCCCCCCNC(=O)[C@H](CCCCN)n3cc(CCCC(=O)O)nn3)CC2)n1,x,19,x,x,3,x,x
CCOCCCNCc1cc(Br)ccc1OCc1ccccc1,38*,-14,-30,19,-1,36*,42*
COc1ccc(S(=O)(=O)N2CCOC23CCN(C(=O)c2ccccc2OC)CC3)cc1,x,-21,x,x,-8,x,x
COc1ccccc1NC(=O)Cn1nnc(-c2ccccc2NC(=O)c2cccs2)n1,-5,-23,2,-3,-7,x,x
CC1(c2ccc(OC(F)F)cc2)NC(=O)N(CC(=O)Nc2ccc(F)cc2)C1=O (stereo unspecified),43*,-6,-14,-5,-4,54*,48*
CCCCNC(=O)CN1C(=O)C(CC)Oc2ccc(Cl)cc21 (stereo unspecified),28*,-23,2,-12,9,16,25*
CC(=O)COc1cc2c(-c3cc4ccccc4o3)cc(=O)oc2cc1C,-6,-14,31,-28,-8,x,x
